Compound activity from PubChem BioAssay.
A3G deaminase – APOBEC3G (human) deaminase inhibition. 330,000 tested, 0.28% active. inhibition, % at 20 µM. recombinant A3G, ssDNA deamination FAM/TAMRA fluorescence. AID 493012. Q9HC16;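 active means inhibition of at least 40% at 20 µM, with no more than 30% in the related APOBEC3A deaminase screen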;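 further: plate controls were DMSO wells with A3G for no effect and wells lacking A3G enzyme for full effect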
iPSC survival up – enhancers of human iPSC single-cell survival; hiPSC single-cell survival, ATPlite luminescence; 100% = ROCK inhibitor wells, 0% = DMSO; survival enhancement, % at 20 µM; 360,000 tested, 0.044% active; in the data active means survival enhancement above about 18%;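 further: cells exposed to compounds for 16 hours before the ATP read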
HKDC1 inh – blocks human hexokinase HKDC1 activity; recombinant HKDC1, G6PDH/diaphorase resazurin coupled fluorescence; inhibition, % at 20 µM; 340,000 tested, 0.16% active; AID 493160;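 active means inhibition above about 35% when tested at 20 µM, limit read from the data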;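 further: plate controls were DMSO wells with enzyme for no effect and DMSO wells lacking enzyme for full effect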
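Assay system – recombinant HKDC1 (HK5) hexokinase enzyme, produced in-house · Input – HKDC1 at 5 µg/mL · Reagent – glucose plus 1 mM ATP as hexokinase substrates · Timing – 90 min reaction incubation at room temperature, dark · Measured by – G6PDH/diaphorase-coupled fluorescence, 1 mM NADP, 100 µM resazurin, 525/613 nm · Benchmarks – DMSO-enzyme wells negative, buffer-substituted wells positive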
A3A deaminase – human APOBEC3A DNA deaminase inhibition. recombinant A3A, FAM/TAMRA ssDNA deamination fluorescence. inhibition, % at 20 µM. 330,000 tested, 0.41% active. AID 493011;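 active means at least 40% inhibition at 20 µM here, with at most 30% in a related deaminase screen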;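 further: plate controls were A3A with DMSO for no effect and wells lacking A3A enzyme for full effect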
Target sequence (P31941 whole entry, looked up): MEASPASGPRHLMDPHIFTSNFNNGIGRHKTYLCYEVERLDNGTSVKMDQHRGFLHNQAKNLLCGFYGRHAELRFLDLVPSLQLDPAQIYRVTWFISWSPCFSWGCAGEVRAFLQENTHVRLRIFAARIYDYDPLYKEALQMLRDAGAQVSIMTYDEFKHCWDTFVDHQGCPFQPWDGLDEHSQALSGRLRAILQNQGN
PfGluPho inh – PfG6PD (Plasmodium falciparum) enzyme inhibition | AID 504690 | PfGluPho enzyme, NADPH resazurin-diaphorase fluorescence | inhibition, % at 20 µM | 350,000 tested, 0.78% active;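 active means inhibition reaching at least a set limit at 20 µM in the primary screen, cut at about 59% in these data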;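 further: 0% = DMSO wells with substrate and 100% = DMSO wells lacking glucose-6-phosphate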
Active calls of the source: *; x = no result shown. Hits are enriched below; roughly 1.4% of the tested compounds scored in any of these assays.

SMILES	A3G deaminase	iPSC survival up	HKDC1 inh	A3A deaminase	PfGluPho inh
O=[N+]([O-])/C=C/c1c(Cl)cccc1Cl	x	-1.4	0.0	x	101.3*
O=C1NC(=O)N(Cc2ccco2)C(=O)/C1=C/c1ccc(-c2cccc([N+](=O)[O-])c2)o1	53.9	-2.0	36.9*	65.6	90.1*
COc1ccc(N2C(=O)NC(=O)/C(=C\c3ccc([N+](=O)[O-])s3)C2=O)cc1	16.5	-3.0	5.5	19.3	63.1*
Cc1cc(O)c2c(c1)C(=O)C13C(=C2O)C(=O)[C@H]2[C@@H](O)[C@@H]1[C@H]1[C@H](O)[C@@H]3C(=O)C3=C(O)c4c(O)cc(C)cc4C(=O)C312 (stereo partly drawn)	3.8	-2.5	67.4*	10.9	28.8
C=C(CO)CC1CC(O)[C@]2(C)OC3CC4OC5C[C@]6(C)O[C@]7(C)CCC8OC9C[C@]%10(C)OC%11C(C)=CC(=O)OC%11CC%10OC9C[C@@H](C)C8OC7CC6O[C@]5(C)C/C=C\C4OC3CC2O1 (stereo partly drawn)	-7.8	-0.9	1.3	0.2	-3.4
COc1ccc(Cn2c(O)c(C=NCCCn3ccnc3)c(=O)[nH]c2=O)cc1	-4.7	17.5*	1.6	-1.1	1.9
O=C1NC(=O)N(Cc2ccc(F)cc2)C(=O)/C1=C\c1ccc([N+](=O)[O-])s1	22.5	0.1	12.0	15.1	71.2*
COc1ccc(C(=O)O)cc1OC	x	2.9	4.3	x	11.9
CC(C)n1c(O)c(C2c3cc(Cl)ccc3Oc3[nH]c(=O)n(C(C)C)c(=O)c32)c(=O)[nH]c1=O (stereo not drawn)	x	26.0*	6.9	x	15.8
O=C(O)C1C2c3ccccc3C(O)C1(C(=O)O)c1ccccc12 (stereo not drawn)	x	1.0	-3.9	x	20.4
Cn1ncc(Cl)c1C(=O)N1CCC2(CC1)OCCO2	-4.3	-0.3	-4.2	0.4	-6.9
C[C@H](CO)N1C[C@H](C)[C@H](CN(C)C(=O)Oc2cccc3ccccc23)OCc2cnnn2CCCC1=O	x	-2.5	x	x	-12.7
CCN(CC)CCO	-9.1	4.0	-0.3	-5.5	-25.4
C=C1C(=O)O[C@@H]2C[C@@H](C)[C@@H]3C=CC(=O)[C@@]3(C)[C@@H](O)[C@H]12	-3.5	81.5*	-4.6	-1.0	22.7
COc1ccc(N2C(=O)NC(=O)/C(=C/c3ccc([N+](=O)[O-])s3)C2=O)cc1	12.6	-0.3	5.1	27.3	55.9
O=C1NC(=S)N(c2ccccc2)C(=O)/C1=C/c1ccco1	52.6	0.1	67.6*	79.6	18.7
COc1ccc(CN2C(=O)NC(=O)/C(=C/c3ccc([N+](=O)[O-])s3)C2=O)cc1	36.3	-0.4	13.2	15.7	67.4*
C=C(C=O)CC1CC(O)[C@]2(C)OC3CC4OC5C[C@]6(C)O[C@]7(C)CCC8OC9C[C@]%10(C)OC%11C(C)=CC(=O)OC%11CC%10OC9C[C@@H](C)C8OC7CC6O[C@]5(C)CC5OC5C4OC3CC2O1 (stereo partly drawn)	2.8	39.9*	10.9	5.9	14.6
CC(C)(C)C(=O)N1Cc2ccccc2-n2nncc2C1	x	-3.0	-7.9	x	8.7
c1ccc(CN2COC3CCCCCC32)cc1 (stereo not drawn)	x	-0.5	x	x	x
CCn1nc(-c2cccs2)nc2c(=O)n(C)c(=O)nc1-2	x	-4.1	-30.5	x	107.1*
COC(=O)c1ccc(CC(C(=O)c2ccccc2)N(C)C)cc1 (stereo not drawn)	-3.5	-0.1	-2.1	3.4	12.1
Cc1ccnc(NC(=O)CCCc2ccc(N(CCCl)CCCl)cc2)n1	x	-1.5	-1.6	x	17.4
ClC(Cl)=C(c1ccc(Cl)cc1)c1ccc(Cl)cc1	-5.8	2.6	-0.8	-4.5	-12.9
O=C(O)c1cc[c]([Hg][Cl])cc1	91.6	-3.9	3.9	96.9	121.8*
COC1=C(C)C(=O)C2=C(C1=O)C(CO)N1C(C#N)C3CC4C(C1C2N1CCOC41)N3C (stereo not drawn)	x	-3.2	32.3	x	84.2*
COc1ccccc1N1C(=O)NC(=O)/C(=C/c2ccc([N+](=O)[O-])s2)C1=O	18.4	x	8.5	13.8	72.1*
CCCCCCn1c(O)c(C=NCCCn2ccnc2)c(=O)[nH]c1=O	-1.6	1.3	-1.4	-4.5	-14.0
CC1(C)C(=O)CC[C@@]2(C)C1=CCC1C2CC[C@]2(C)C(=O)CCC12 (stereo partly drawn)	-3.3	5.0	7.9	0.2	-7.9
